The Ki is a measure of affinity in units of concentration, obtained from inhibition or displacement. Low values mean tighter binding, high ones weaker binding. As usually defined, the Km is the substrate concentration at which the rate is half of its maximum.

Series [1] can be described thus: Activity of the substrate is measured as the ratio of 100*Vmax/Km. In short, it runs like this:
(§1)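 Bovine adrenal PNMT, purified through the isoelectric precipitation step, was used. The radiochemical assay contained phosphate buffer (pH 8.0), unlabeled AdoMet, [methyl-3H]AdoMet and enzyme, incubated 30 min at 37 °C. It was stopped with borate buffer (pH 10) and extracted into toluene-isoamyl alcohol (7:3). Km and Vmax came from at least five concentrations of the variable substrate; compounds were tested as hydrochloride salts.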

The target in series [2] is T1, Phenylethanolamine N-methyltransferase (Bos taurus, UniProt P10938).
T1 sequence (P10938 whole entry): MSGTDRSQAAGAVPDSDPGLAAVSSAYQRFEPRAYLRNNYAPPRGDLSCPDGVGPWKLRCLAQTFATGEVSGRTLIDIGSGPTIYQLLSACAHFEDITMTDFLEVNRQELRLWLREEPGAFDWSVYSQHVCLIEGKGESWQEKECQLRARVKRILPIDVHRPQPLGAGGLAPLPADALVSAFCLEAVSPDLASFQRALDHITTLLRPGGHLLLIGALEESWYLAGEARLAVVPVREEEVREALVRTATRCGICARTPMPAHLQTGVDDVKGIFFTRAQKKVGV
The series is described as follows: In vitro inhibition of compound towards phenylethanolamine N-methyltransferase(PNMT) isolated from bovine adrenal glands. Summed up:
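Inhibition was measured on bovine adrenal PNMT partially purified through the isoelectric precipitation step. The radiochemical assay used phosphate buffer (pH 8.0) with unlabeled and [methyl-3H]AdoMet, 30 min at 37 °C. It was quenched with pH 10 borate buffer and extracted into toluene-isoamyl alcohol (7:3). Ki came from at least three inhibitor concentrations with phenylethanolamine as the variable substrate; compounds were tested as hydrochloride salts.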

Substrate in series [3]: NC[C@@H](O)c1ccccc1
The series is described as follows: (§2) In vitro enzyme kinetics (PNMT)of the compound expressed as turnover rate isolated from bovine adrenal glands. In short, it runs like this:
as §1

Substrate in series [4]: NCC(O)c1ccc2c(c1)Cc1ccccc1-2
Described as §2. Summed up:
as §1

Substrate in series [5]: NCC(O)c1ccc(-c2ccccc2)cc1
The description is as §2. In short, it runs like this: as §1

Substrate in series [6]: NCC(O)c1cccc2c1Cc1ccccc1-2
The series is described as §2. In short, it runs like this:
as §1

Substrate in series [7]: NCC(O)c1cccc(-c2ccccc2)c1
Described as §2. In short, it runs like this: as §1

Substrate in series [8]: NC[C@@H](O)c1ccccc1
The series is described as follows: (§3) In vitro enzyme kinetics (PNMT) of the compound expressed as Michaelis constant isolated from bovine adrenal glands. In short, it runs like this: as §1

Substrate in series [9]: NCC(O)c1ccc2c(c1)Cc1ccccc1-2
The description is as §3. Summed up:
as §1

Substrate in series [10]: NCC(O)c1ccc(-c2ccccc2)cc1
The description is as §3. In short, it runs like this: as §1

Substrate in series [11]: NCC(O)c1cccc2c1Cc1ccccc1-2
The description is as §3. In short, it runs like this: as §1

For `NCC(O)c1ccc2c(c1)Cc1ccccc1-2` (stereo unspecified), in series [1], the Ratio stood at 6.7.

For `NCC(O)c1cccc2c1Cc1ccccc1-2` (stereo unspecified), in [1], the Ratio amounted to 0.015.

With `NCC(O)c1cccc(-c2ccccc2)c1` (stereo unspecified), the Ratio in series [1] came to 0.07.

In turn, `CC(N)c1cccc2c1Cc1ccccc1-2` (stereo unspecified) showed a Ki in [2] of 4.14 µM.

On to `CC(N)c1ccc2c(c1)Cc1ccccc1-2` (stereo unspecified), for which, in [2], the Ki came out at 185 µM.

Turning to `NC[C@@H](O)c1ccccc1`, the Ratio in series [1] worked out at 3.1.

For `NCC(O)c1ccc(-c2ccccc2)cc1` (stereo unspecified), the Ratio in [1] amounted to 5.2.

B1: Phenylethanolamine N-methyltransferase (Bos taurus), P10938 (protein)
chain: MSGTDRSQAAGAVPDSDPGLAAVSSAYQRFEPRAYLRNNYAPPRGDLSCPDGVGPWKLRCLAQTFATGEVSGRTLIDIGSGPTIYQLLSACAHFEDITMTDFLEVNRQELRLWLREEPGAFDWSVYSQHVCLIEGKGESWQEKECQLRARVKRILPIDVHRPQPLGAGGLAPLPADALVSAFCLEAVSPDLASFQRALDHITTLLRPGGHLLLIGALEESWYLAGEARLAVVPVREEEVREALVRTATRCGICARTPMPAHLQTGVDDVKGIFFTRAQKKVGV
For the molecule B1, the Vmax (nM min-1 (mg of protein)-1) worked out at 2.2 in [3]; 1.76 in [4]; 4.3 in series [5]; 0.046 in [6]; 0.46 in series [7]. The Km amounted to 70 µM in series [8], 26.3 µM in series [9], 82 µM in [10] and 297 µM in series [11].
